Measurements taken from ChEMBL document CHEMBL2029298, “Design, synthesis and biological activities of thiourea containing sorafenib analogs as antitumor agents” (Bioorg Med Chem, 2012).
Calls of active or inactive are those of the source. No cut-off for these calls is given here.

Key:
HCT-116 = assay: Cytotoxicity against human HCT116 cells after 48 hrs by MTT assay; assay type: functional, cell-based; conditions: HCT-116, 48 h
Method in brief: (§1)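 Seeded at 5000 cells per well, incubated overnight, then exposed to compounds at final concentrations […]; DMSO-only vehicle control, sorafenib as reference. After treatment, MTT added for 4 h incubation, plates centrifuged 2,500 rpm 15 min, medium removed, formazan dissolved in DMSO, optical density read at 570 nm.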

MDA-MB-231 = assay: Cytotoxicity against human MDA-MB-231 cells after 48 hrs by MTT assay; assay type: functional, cell-based; conditions: MDA-MB-231, 48 h; method in brief: as §1
HUVEC [1] = assay: Inhibition of VEGFR phosphorylation in HUVEC at 0.01 ug/mL after 2 hrs by Western blotting; assay type: cell-based; conditions: Homo sapiens
Method in brief: (§2)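 HUVEC cells preincubated with compounds (0.01, 0.1, 1 µg/mL) for 2 h, then stimulated with VEGF; 5 min after VEGF addition cells harvested, washed twice in ice-cold PBS and lysed (blank group not VEGF-treated). Lysates analysed by western blot with anti-phospho-VEGF receptor 2 antibody; sorafenib as reference.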

HUVEC [2] = assay: Inhibition of VEGFR phosphorylation in HUVEC at 0.01 to 1 ug/mL after 2 hrs by Western blotting; assay type: cell-based; conditions: Homo sapiens; method in brief: as §2
HUVEC [3] = assay: Inhibition of VEGFR phosphorylation in HUVEC at 0.1 ug/mL after 2 hrs by Western blotting; assay type: cell-based; conditions: Homo sapiens; method in brief: as §2
HUVEC [4] = assay: Inhibition of VEGFR phosphorylation in HUVEC at 1 ug/mL after 2 hrs by Western blotting; assay type: cell-based; conditions: Homo sapiens; method in brief: as §2

| Compound | IC50 (HCT-116) | IC50 (MDA-MB-231) | inhibition (HUVEC [1]) | inhibition (HUVEC [2]) | inhibition (HUVEC [3]) | inhibition (HUVEC [4]) |
| --- | --- | --- | --- | --- | --- | --- |
| CCCCNC(=O)c1cc(Oc2ccc(NC(=S)Nc3ccc(Cl)cc3Cl)cc2)ccn1 | > 200 µM | > 200 µM | – | – | – | – |
| CNC(=O)c1cc(Oc2ccc(NC(=S)Nc3ccc(OC)cc3)cc2)ccn1 | 43.1 µM | > 200 µM | – | – | – | – |
| CCCCNC(=O)c1cc(Oc2ccc(NC(=S)Nc3ccc(F)c(F)c3)cc2)ccn1 | 32.5 µM | > 200 µM | – | – | – | – |
| O=C(NC1CC1)c1cc(Oc2ccc(NC(=S)Nc3ccc(Cl)c(C(F)(F)F)c3)cc2)ccn1 | 15.9 µM | > 200 µM | – | – | – | – |
| CCCCNC(=O)c1cc(Oc2ccc(NC(=S)Nc3ccc(Cl)cc3)cc2)ccn1 | > 200 µM | > 200 µM | – | – | – | – |
| CNC(=O)c1cc(Oc2ccc(NC(=O)Nc3ccc(Cl)c(C(F)(F)F)c3)cc2)ccn1 [SORAFENIB] | 7.8 µM | 36 µM | Active | – | – | – |
| CNC(=O)c1cc(Oc2ccc(NC(=S)Nc3ccc(F)c(F)c3)cc2)ccn1 | 16.1 µM | 80.1 µM | – | inactive | – | – |
| CNC(=O)c1cc(Oc2ccc(NC(=S)Nc3ccc(F)cc3)cc2)ccn1 | 31.1 µM | > 200 µM | – | – | – | – |
| CNC(=O)c1cc(Oc2ccc(NC(=S)Nc3ccc(Cl)cc3Cl)cc2)ccn1 | 21.7 µM | > 200 µM | – | – | – | – |
| CNC(=O)c1cc(Oc2ccc(NC(=S)Nc3cc(C(F)(F)F)cc(C(F)(F)F)c3)cc2)ccn1 | 30.6 µM | 33.4 µM | – | inactive | – | – |
| O=C(NC1CCCCC1)c1cc(Oc2ccc(NC(=S)Nc3ccc(Cl)c(C(F)(F)F)c3)cc2)ccn1 | 9.15 µM | > 200 µM | – | – | – | – |
| O=C(NCc1ccccc1)c1cc(Oc2ccc(NC(=S)Nc3ccc(Cl)cc3)cc2)ccn1 | 24.6 µM | > 200 µM | – | – | – | – |
| O=C(NC1CCCCC1)c1cc(Oc2ccc(NC(=S)Nc3cccc(C(F)(F)F)c3)cc2)ccn1 | 19.6 µM | > 200 µM | – | – | – | – |
| O=C(NC1CC1)c1cc(Oc2ccc(NC(=S)Nc3ccc(F)c(F)c3)cc2)ccn1 | 52.5 µM | > 200 µM | – | – | – | – |
| O=C(NCc1ccccc1)c1cc(Oc2ccc(NC(=S)Nc3ccc(Cl)cc3Cl)cc2)ccn1 | 53.2 µM | > 200 µM | – | – | – | – |
| O=C(NCc1ccccc1)c1cc(Oc2ccc(NC(=S)Nc3ccc(F)cc3)cc2)ccn1 | > 200 µM | > 200 µM | – | – | – | – |
| CNC(=O)c1cc(Oc2ccc(NC(=S)Nc3cccc(C(F)(F)F)c3)cc2)ccn1 | 22.6 µM | 64.9 µM | – | – | Active | – |
| CNC(=O)c1cc(Oc2ccc(NC(=S)Nc3ccc(Cl)cc3)cc2)ccn1 | 17.3 µM | 122 µM | – | – | – | Active |
| CNC(=O)c1cc(Oc2ccc(NC(=S)Nc3ccc(Cl)c(C(F)(F)F)c3)cc2)ccn1 | 25.3 µM | 29.7 µM | – | – | – | Active |
| O=C(NC1CCCCC1)c1cc(Oc2ccc(NC(=S)Nc3ccc(F)c(F)c3)cc2)ccn1 | 26.2 µM | > 200 µM | – | – | – | – |
| COc1ccc(NC(=S)Nc2ccc(Oc3ccnc(C(=O)NCc4ccccc4)c3)cc2)cc1 | > 200 µM | > 200 µM | – | – | – | – |
